Experimental data pooled from the literature.
Lines come from different studies, so protocols differ.
Palmitoyl-protein thioesterase 1: Palmitoyl-protein thioesterase 1 (Homo sapiens, UniProt P50897)
Transmembrane protease serine 6: Transmembrane protease serine 6 (Homo sapiens, UniProt Q8IU80)

COc1cc(-c2cncc3c2CN(C)Cc2cc(N4CCNCC4)ccc2-3)cc(OC)c1OC — remaining activity (Muscle, skeletal receptor tyrosine-protein kinase (MUSK, Homo sapiens, UniProt O15146); enzyme activity; inhibitor; 1 µM): 113%
O=C1C=C2CC3(O)COc4cc(O)ccc4C3=C2C=C1O (stereo not drawn) — inhibition (Palmitoyl-protein thioesterase 1; enzyme activity; inhibitor; 625 µM): 29.3%
N=C(N)NCCC[C@H](NC(=O)C1(NC(=O)[C@H](Cc2cscn2)NC(=O)CCc2ccccc2)CC1)C(=O)c1nc2ccccc2s1 — remaining activity (Transmembrane protease serine 6; enzyme activity; inhibitor; 0.1 µM): 60%
Cc1cc([C@@H](C)Nc2ccccc2C(=O)O)c2nc(N3CCC(F)(F)CC3)c(C#N)c(=O)n2c1 — remaining binding (SRSF protein kinase 3 (SRPK3, Homo sapiens, UniProt Q9UPE1); binding; competition with immobilised ligand; 10 µM): 96%
C=CC(=O)N1CCC(COCC(=O)N2CCN(c3nc(-c4cnc(N)nc4C(F)F)nc(N4CCOC[C@@H]4C)n3)CC2)CC1 — remaining binding (Ribosomal protein S6 kinase alpha-2, C-terminal kinase domain (RPS6KA2, Homo sapiens, UniProt Q15349); binding; competition with immobilised ligand; 1 µM): 90%
N=C(N)NCCC[C@H](NC(=O)[C@H](CC12CC3CC(CC(C3)C1)C2)NC(=O)[C@H](Cc1cscn1)NC(=O)CCc1ccccc1)C(=O)c1nc2ccccc2s1 — remaining activity (Transmembrane protease serine 6; enzyme activity; inhibitor; 0.1 µM): 95%
NC(=O)c1c(OCc2c(F)cc(Br)cc2F)nsc1NC(=O)NCCCCN1CCCC1 — inhibition (Palmitoyl-protein thioesterase 1; enzyme activity; inhibitor; 125 µM): 8.63%
N=C(N)NCCC[C@H](NC(=O)[C@H](CC1CCCCC1)NC(=O)[C@H](Cc1cscn1)NC(=O)CCc1ccccc1)C(=O)c1nc2ccccc2s1 — remaining activity (Transmembrane protease serine 6; enzyme activity; inhibitor; 0.1 µM): 6%
CNc1ncc2c(/C=C/C(=O)N3CCC(OC)CC3)nn(Cc3cccc(C(F)(F)F)c3)c2n1 — remaining activity (Epidermal growth factor receptor (EGFR, Homo sapiens, UniProt P00533); enzyme activity; inhibitor; radiometric; 1 µM): 108%
